# Results from different studies.
# Lines come from different studies, so protocols differ.
# Target: Serine/threonine-protein kinase VRK2 (VRK2, Homo sapiens, UniProt Q86Y07)
SMILES,effect on,method,concentration,remaining binding
CN(C)c1nccc(-c2cnc3ncccn23)n1,binding,,1 µM,64%
CC(=O)C1=C(C)N(c2cccc(C(F)(F)F)c2)C(=O)N[C@@H]1c1ccc(C#N)nc1,cell-free assay,competition with immobilised ligand,1 µM,77.6%
c1cnn2ncc(-c3ccnc(N4CCC45COC5)n3)c2c1,binding,,1 µM,74%
Cc1noc([C@H]2C[C@@H](c3ccc(C(F)(F)F)cc3)CN(C(=O)N3CCS(=O)(=O)C3)C2)n1,cell-free assay,competition with immobilised ligand,1 µM,91%
O=C(c1ccc(Nc2ncc(Cl)c(-c3cc4ccccc4s3)n2)cc1)N1CCC(N2CCCC2)CC1,binding,competition with immobilised ligand,1 µM,70%
CNC(=O)Nc1ccc2c(c1)CC[C@@]21OC(=O)N(CC(=O)N(Cc2ccc(F)cc2)[C@@H](C)C(F)(F)F)C1=O,cell-free assay,competition with immobilised ligand,1 µM,91%
O=C(c1ccc(Nc2ncc(Cl)c(-c3ccc(Cl)s3)n2)cc1)N1CCC(N2CCCC2)CC1,binding,competition with immobilised ligand,1 µM,56%
CN(CCCC(F)(F)F)c1nccc(-c2cnn3ncccc23)n1,binding,,1 µM,100%
O=C(Nc1c[nH]nc1C(=O)NC1CCNCC1)c1cc(F)cc(F)c1,binding,competition with immobilised ligand,1 µM,100%
CNC(=O)Nc1ccc2c(c1)[C@@]1(CC2)OC(=O)N(CC(=O)N(Cc2ccc(F)cc2)[C@@H](C)C(F)(F)F)C1=O,cell-free assay,competition with immobilised ligand,1 µM,97%
CCN1CCN(Cc2ccc(C(=O)Nc3ccc(C)c(Oc4ccc5c(c4)CC(=O)N5)c3)cc2C(F)(F)F)CC1,binding,competition with immobilised ligand,1 µM,100%
COc1ncc2cc3ccccc3nc2c1C#N,cell-free assay,competition with immobilised ligand,5 µM,98%
O=C(NCCCN1CCOCC1)c1ccc(Nc2nccc(-c3cc4ccccc4s3)n2)cc1,binding,competition with immobilised ligand,1 µM,100%
c1cncc(-c2cccc(Nc3nccc(NC4CCCCC4)n3)c2)c1,binding,competition with immobilised ligand,10 µM,82%
O=C(NCCCC1CCCCC1)c1ccc(CNC(=O)c2cnn(-c3ccccc3)c2C(F)(F)F)cc1,cell-free assay,competition with immobilised ligand,0.1 µM,100%
N[C@@H]1CCN(c2nccc(-c3cnn4ncccc34)n2)C1,binding,,1 µM,100%
C=CC(=O)N1CCC(C(=O)NCC(=O)N2CCN(c3nc(-c4cnc(N)nc4C(F)F)nc(N4CCOCC4)n3)CC2)CC1,binding,competition with immobilised ligand,1 µM,93%
C[C@@H]1CCN(c2nccc(-c3cnn4ncccc34)n2)C1,binding,,1 µM,82%
CN([C@@H]1CCc2c(CC(=O)O)c3cc(S(C)(=O)=O)ccc3n2C1)S(=O)(=O)c1ccc(F)cc1,cell-free assay,competition with immobilised ligand,1 µM,94%
CN(C)c1nccc(-c2cnn3ncccc23)n1,binding,,1 µM,80%
O=C(N1CCS(=O)(=O)CC1)N1C[C@H](c2ccc(OC(F)(F)F)cc2)C[C@H](c2nc(C3CC3)no2)C1,cell-free assay,competition with immobilised ligand,1 µM,90%
COc1cnc(Nc2cccc(S(N)(=O)=O)c2)nc1N1CCN(c2ccccc2)C(=O)C1,binding,competition with immobilised ligand,1 µM,89%
